The list is not random: actives were taken first. Their share in the collection is about 1.8%.
Scp1 inh: blocks human Scp-1 phosphatase activity; inhibition, % at 20 µM; 340,000 compounds, 0.88% hits; Recombinant Scp1, phosphopeptide, malachite green phosphate absorbance; Q9GZU7;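 active = inhibition above about 50% at 20 µM, limit read from the data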;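 note: plate controls were DMSO wells with enzyme for no effect and wells lacking enzyme for full effect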
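Assay system: SCP-1 catalytic fragment, aa 76-261 | Buffer or medium: Tris acetate buffer pH 5.5 with MgCl2 and Tween-20 | Compound: One concentration, 20 µM, with 1.0% DMSO | Also added: Phospho 17-mer peptide substrate | Signal: Absorbance at 630 nm | Incubation: 45 min enzyme reaction at room temperature | Measure: % inhibition of SCP-1 phosphate liberation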
HKDC1 inhibitor: inhibitors of human hexokinase HKDC1 | Q2TB90 | recombinant HKDC1, G6PDH/diaphorase resazurin coupled fluorescence | inhibition, % at 20 µM | 340,000 compounds, 0.16% hits;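 active = inhibition above about 35% when tested at 20 µM, limit read from the data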;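 note: plate controls were DMSO wells with enzyme for no effect and DMSO wells lacking enzyme for full effect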
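Assay system: recombinant HKDC1 hexokinase; detection: coupled resazurin fluorescence, excitation 525 nm, emission 613 nm; benchmarks: DMSO-plus-enzyme-mix negative control, buffer-substituted positive control; compound dosing: single 20 µM dose; schedule: 90 min at room temperature in dark; also added: glucose plus 1 mM ATP as hexokinase substrates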
LMPTP block: blocks human LMPTP phosphatase; P24666; recombinant LMPTP-A, OMFP fluorogenic substrate, fluorescence intensity; inhibition, % at 20 µM; 360,000 compounds, 0.22% hits; AID 651560;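 active = compounds that cut the enzyme signal by at least half of the control window in the single-dose screen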;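 note: plate controls were DMSO wells with enzyme plus substrate for no effect and substrate without enzyme for full effect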
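material = LMPTP-A | quantity = 0.625 nM enzyme | reagent = OMFP substrate, 400 µM final | buffer or medium = Bis-Tris pH 6.0, DTT, detergent | detection = endpoint fluorescence intensity from OMFP dephosphorylation | dosing = single 20 µM dose | read-out basis = % inhibition relative to no-enzyme and uninhibited control wells | control set = no-enzyme and uninhibited controls | timing = 50 min at room temperature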
DNMT1 block: inhibitors of human DNMT1 | P26358 | DNMT1 molecular beacon, Hinp1I cleavage, fluorescence | inhibition (reported as % activation of signal), % at 10 µM | 360,000 compounds, 0.83% hits; in the data active = inhibition above about 50%
STEP block: blocks human striatal-enriched tyrosine phosphatase; recombinant STEP, OMFP fluorogenic substrate, fluorescence; P54829; inhibition, % at 20 µM; 360,000 compounds, 0.25% hits; AID 588621;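 active = inhibition at 20 µM, scaled per plate between control wells, above about 37%, limit read from the data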;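 note: 0% = DMSO with enzyme and substrate and 100% = substrate only without enzyme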
Target sequence (P54829 whole entry, looked up): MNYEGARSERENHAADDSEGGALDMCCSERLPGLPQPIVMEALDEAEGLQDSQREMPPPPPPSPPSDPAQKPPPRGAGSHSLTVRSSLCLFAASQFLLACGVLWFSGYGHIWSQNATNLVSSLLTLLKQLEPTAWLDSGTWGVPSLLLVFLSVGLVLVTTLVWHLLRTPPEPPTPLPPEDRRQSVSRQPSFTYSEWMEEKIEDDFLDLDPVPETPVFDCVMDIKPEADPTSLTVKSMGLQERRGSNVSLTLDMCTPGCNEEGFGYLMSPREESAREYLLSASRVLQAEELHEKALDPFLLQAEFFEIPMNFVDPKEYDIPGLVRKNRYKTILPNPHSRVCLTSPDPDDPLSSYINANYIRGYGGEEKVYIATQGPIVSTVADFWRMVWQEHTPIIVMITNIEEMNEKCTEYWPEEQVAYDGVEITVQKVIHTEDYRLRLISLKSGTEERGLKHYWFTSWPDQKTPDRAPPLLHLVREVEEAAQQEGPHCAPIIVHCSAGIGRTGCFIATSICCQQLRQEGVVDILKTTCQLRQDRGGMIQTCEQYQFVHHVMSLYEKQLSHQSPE
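Assay system: isolated STEP enzyme / Timing: 20 min at room temperature, dark / Doses: 20 µM, 1% DMSO / Technique: fluorescence intensity, excitation 480 nm, emission 540 nm / Reagent: fluorogenic phosphatase substrate OMFP at 25 µM final / Measure: percent inhibition scaled to no-enzyme and uninhibited-enzyme controls, plate-pattern corrected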
SUMO1 PPI mod: alters human SUMO1 binding to SIM partners; 360,000 compounds, 0.33% hits; SUMO1 binding to a labelled peptide, TR-FRET, 1 h; P63165; inhibition, % at 20 µM; in the data active = inhibition above about 37%
Target sequence (P63165 whole entry, looked up): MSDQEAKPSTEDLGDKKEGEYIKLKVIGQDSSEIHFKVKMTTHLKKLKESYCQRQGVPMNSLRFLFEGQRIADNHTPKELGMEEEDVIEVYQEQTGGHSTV
HKDC1 act conf: confirmation of human HKDC1 activators. shares compounds with HKDC1 inhibitor. recombinant HKDC1, G6PDH/diaphorase resazurin fluorescence; stronger effect = lower value. inhibition, % at 20 µM. 740 compounds, 14% hits. AID 504708;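 active = inhibition at or below a set negative limit, negative inhibition meaning the enzyme was activated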
DNMT1 inh conf: DNMT1 inhibition confirmation, single concentration; shares compounds with DNMT1 block; DNMT1 molecular beacon HinP1I cleavage, fluorescence; inhibition, % at 10 µM; 2,300 compounds, 8% hits; AID 602385;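 active = average inhibition of at least 30% in the single-concentration confirmation test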
Beacon interf: shows spectral interference in the DNMT1 beacon assay; shares compounds with DNMT1 block; DNMT1 molecular beacon spectral interference counterscreen, fluorescence 485/520; activation (fluorescence interference), % at 10 µM; 2,300 compounds, 1% hits; AID 602387;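 active = activation of at least 30% at 10 µM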;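 note: DNMT1 catalytic domain with a HinP1I cleavage step and a FAM/dabcyl DNA beacon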
STEP conf: confirmation of human STEP phosphatase inhibitors. shares compounds with STEP block. recombinant STEP, OMFP fluorogenic substrate, fluorescence. inhibition, % at 20 µM. 520 compounds, 32% hits; call rule not given here;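 note: 0% = enzyme with substrate plus DMSO and 100% = substrate without enzyme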
* = called active by the depositor; . = no result given.

SMILES | Scp1 inh | HKDC1 inhibitor | LMPTP block | DNMT1 block | STEP block | SUMO1 PPI mod | DNMT1 inh conf | Beacon interf | others
COc1cc(CCc2ccccc2)c(C(=O)O)c(O)c1CC=C(C)C | -7 | 9 | 1 | -11 | -4 | 4 | . | .
COCCCN1C(=O)C(CC(=O)NCCCN(C)C)CC(C(=O)N2CCOCC2)=C1C (centres undefined) | . | . | -5 | -3 | -2 | 2 | . | .
Cc1ccc(NC(=O)C2CCN(S(=O)(=O)c3cccnc3)CC2)cc1C | -8 | -3 | 0 | -1 | -1 | 24 | . | .
O=C1NN(c2ccccc2)C(=O)/C1=C/c1ccc(Sc2ccc(Cl)cc2)o1 | 9 | 42* | 5 | 88* | 2 | 21 | 19 | 7 | HKDC1 act conf=10
CC(=O)Nc1ccc(NC(=O)C2CCCN2C(=O)NCc2ccccc2)cc1 (centres undefined) | -7 | -5 | -1 | 88* | 4 | 1 | 2 | 3
O=C1CS(=O)(=O)N(Cc2ccc(F)cc2)c2ccccc21 | -11 | 10 | 0 | -5 | 2 | 0 | . | .
COc1ccc(C(=O)CSc2n[nH]c(-c3ccco3)n2)cc1 | 6 | 5 | -1 | 16 | -1 | 7 | . | .
COc1ccc2nc(N3CCCC3)[nH]c2c1 | -8 | 14 | -1 | 88* | 1 | -1 | 6 | 2
CC(C)CN(C(=O)COc1ccccc1C(=O)NCc1ccccc1)C1CCS(=O)(=O)C1 (centres undefined) | . | . | -1 | 4 | -2 | -2 | . | .
O=C1CC(c2ccco2)CC(O)=C1C=Nc1cc(Cl)ccc1O (centres undefined) | 72* | 1 | 9 | 89* | 4 | 21 | 3 | -2
Cc1csc(=O)n1CC(=O)OCC(=O)Nc1ccc(F)c(F)c1F | . | . | -1 | 4 | -2 | -1 | . | .
C/C=C/C=C/C(=O)N1CC2(CC(c3cccc(NC(=O)CCCCC)c3)=NO2)C[C@H]1C(N)=O (some centres undefined) | 3 | 5 | 0 | 66* | -2 | 2 | 5 | 1
O=C(O)CN1C(=O)/C(=C/c2ccc(SCc3ccccc3)o2)SC1=S | 59* | 2 | 9 | 76* | 12 | 4 | 20 | 8
O=C(O)C1CSC(c2ccco2)N1 (centres undefined) | 67* | 4 | 58* | 97* | 32 | 23 | 17 | -4
CCn1cnc2c1c(=O)n(Cc1cccc(Br)c1)c(=O)n2Cc1ccccc1 | -10 | 3 | 2 | 68* | 0 | 6 | 9 | 10
Cn1c(=O)c2cc(NC(=O)NCc3ccccc3)ccc2n1C/C=C/c1ccccc1 | . | . | 0 | -5 | 2 | -5 | . | .
O=c1oc(/C=C/c2ccco2)nc2sc3c(c12)CCC3 | 11 | 2 | 3 | 108* | 2 | 10 | 6 | 8
O=C1O[C@@H](c2ccccc2)C[C@@H](O)C(=O)CCCc2ccccc21 | . | . | 1 | . | . | 1 | . | .
COc1cc2[nH]c(C)c(-c3ccccc3)c(=O)c2cc1Cl | . | . | -1 | . | . | -69 | . | .
COCCN1C(=O)c2ccccc2C1c1nc2ccccc2[nH]1 (centres undefined) | . | . | -1 | -6 | -2 | 1 | . | .
NC(=NCc1ccc2c(c1)OCO2)NC(=O)c1ccccc1 | 15 | 29 | 22 | -8 | 70* | 12 | . | . | HKDC1 act conf=17;STEP conf=35*
COCCNc1ccc([N+](=O)[O-])cc1C(=O)Nc1cccc(C)n1 | -5 | -58 | -1 | -2 | -1 | -29 | . | . | HKDC1 act conf=-14
COc1ccc(NC(=O)C2Cc3c(-c4ccco4)ccnc3O2)cc1OC (centres undefined) | . | . | 1 | 90* | -1 | -1 | 1 | 2
CC1CC(=O)N(CC(=O)NCc2ccc(F)cc2)c2ccccc2S1(=O)=O (centres undefined) | -5 | -2 | -1 | 0 | -3 | 0 | . | .
N#Cc1c(NC(=O)CSc2ncnc3sccc23)oc(-c2ccco2)c1-c1ccco1 | -1 | 13 | 12 | 92* | 2 | 39 | 5 | 2
SMILES | Scp1 inh | HKDC1 inhibitor | LMPTP block | DNMT1 block | STEP block | SUMO1 PPI mod | DNMT1 inh conf | Beacon interf | others
c1coc(-c2nc3ccccc3nc2-c2ccco2)c1 | 44 | 17 | 21 | 103* | 9 | 30 | 1 | 4
CCOC(=O)C1CCN(c2c(NCCCN3CCCCC3)c(=O)c2=O)CC1 | -7 | -6 | 0 | 93* | 3 | -2 | 4 | 2
COc1ccc(N2CCCC2=O)cc1S(=O)(=O)N1CCOCC1 | . | . | -3 | 72* | -3 | 4 | 1 | 3
Cc1ccc(-c2nc3cccnc3o2)cc1NC(=O)COc1ccc(C(C)(C)C)cc1 | 8 | 8 | 6 | -7 | 6 | 1 | . | .
c1ccc(COc2ncnc3c2ncn3CCCNC2CCN(Cc3ccccc3)CC2)cc1 | . | . | -2 | 1 | 0 | -6 | . | .
COCCN1C(=O)CN(S(C)(=O)=O)CC1(C)C(=O)Nc1ccc2c(c1)OCCO2 (centres undefined) | . | . | 0 | . | . | -3 | . | .
O=C(O)C1=C[C@@H](c2ccccc2)C[C@@H](OCc2ccc(CO)cc2)O1 | 0 | 7 | -1 | 1 | -1 | 4 | . | .
COc1ccc(-c2cc(=O)oc3c(C)c(OC(=O)c4cccs4)ccc23)cc1 | 1 | -2 | 2 | 60* | 1 | 1 | 3 | -9
O=C(NCc1cc(C(F)(F)F)ccc1Cl)c1cccc2c1C(=O)c1ccc(N3CCOCC3)cc1S2(=O)=O | -6 | 7 | -2 | 62* | -3 | 14 | 8 | 2
Cc1cc(C(=O)Nc2cc(C)on2)on1 | -1 | -7 | 0 | 81* | -4 | 8 | 6 | 1
CCOC(=O)c1cccc(N2CC3CNC(=O)C2(C(=O)OC)N3C)c1 (centres undefined) | -6 | -4 | -1 | 5 | 0 | -1 | . | .
CC(C)/C=C/C(=O)N1CCC(N2CCC(C(=O)NCC3CCCO3)CC2)CC1 (centres undefined) | . | . | 3 | 50* | 2 | -2 | 3 | 4

Assay outcomes as filed in PubChem BioAssay.
